# Compounds with a hit are over-represented: about 2.7% of the library has one in this group of screens.
# OXTR ag – human OXTR agonism; AID 2435; P30559; actives 0.32% (n = 320,000); activation, % at 3 µM; CHO-OTR cells, Fluo-8 calcium fluorescence; normalized: DMSO 0%, oxytocin 100%;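 active = activation above the mean of all tested compounds plus 3 SD, cutoff set per screening run, cut at about 20% in these data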;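 note: peak over basal fluorescence ratio from a 100 s FLIPR kinetic read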
# Target sequence (P30559 whole entry, looked up): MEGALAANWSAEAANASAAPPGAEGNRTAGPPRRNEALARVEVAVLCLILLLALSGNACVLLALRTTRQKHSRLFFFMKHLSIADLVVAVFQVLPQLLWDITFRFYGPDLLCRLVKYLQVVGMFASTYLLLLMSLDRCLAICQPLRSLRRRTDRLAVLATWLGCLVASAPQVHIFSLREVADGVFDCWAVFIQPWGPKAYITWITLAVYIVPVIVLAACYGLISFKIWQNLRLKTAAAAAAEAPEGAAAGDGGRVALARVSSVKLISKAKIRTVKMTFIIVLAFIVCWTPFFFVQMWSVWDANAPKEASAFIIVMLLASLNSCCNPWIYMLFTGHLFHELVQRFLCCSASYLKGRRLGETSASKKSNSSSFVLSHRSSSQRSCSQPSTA
# CHO parental Ca – counter-screen: ATP calcium response change in parental CHO cells | inhibition, % at 5.6 µM | actives 0.63% (n = 330,000) | AID 463079 | parental CHO-K1, ATP-induced calcium, Fluo-8 fluorescence;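 active = inhibition above that plate's mean sample inhibition plus 3 SD, cut at about 26% in these data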;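 note: 0% = ATP-challenged DMSO wells and 100% = DMSO wells without ATP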
#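 Assay system: parental CHO cells; Read-out basis: percent inhibition of ATP-evoked calcium rise, normalized to controls; Benchmarks: ATP and no-ATP DMSO wells; Compound dosing: single nominal dose of 5.6 µM per compound; Signal: Fluo-8 calcium dye fluorescence; Also added: ATP as calcium-mobilizing challenge; Repeats: singlicate.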
# V1R ag counter – counter-screen for oxytocin receptor agonists: human V1a receptor agonists; activation, % at 3 µM; AID 2797; actives 0.25% (n = 320,000); CHO-V1R cells, Fluo-8 calcium fluorescence, agonist mode; 0% DMSO, 100% 3 nM vasopressin; P37288;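 active = activation above the mean activation of all tested compounds plus 3 SD, per screening run, cut at about 20% in these data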;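 note: signal is peak over basal fluorescence ratio across a 100 second FLIPR read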
# OX1R antag-1 – blocks the human orexin 1 receptor; O43613; OX1R-expressing cells, FRET antagonist read-out; inhibition, % at 6.6 µM; actives 1.8% (n = 330,000); in the data active = inhibition mostly above about 38%, no sharp cut-off; inactive = mostly below about 40%;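 note: 0% = agonist challenge alone and 100% = reference antagonist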
# OXTR potentiate – potentiators of human oxytocin receptor; CHO-OTR cells, Fluo-8 calcium fluorescence, potentiator mode; 0% = oxytocin EC15, 100% = EC100; actives 0.061% (n = 320,000); activation, % at 3 µM; AID 2445; P30559;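 active = activation above that plate's cutoff, the mean activation of tested compounds plus 3 SD, cut at about 6.6% in these data, passing the limit was not always enough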;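 note: 100% uses oxytocin at 75 nM as the full agonist control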
#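 Assay system: CHO cell line stably expressing human OTR | Also added: Oxytocin at about EC15, sub-maximal agonist stimulus | Times: Compound 6 min at room temperature before oxytocin, 100 s read | Measured by: Fluo-8 intracellular calcium fluorescence, ex 470-495, em 515-575 nm | Controls: EC15 oxytocin alone as 0%, 75 nM oxytocin as 100%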
# OX1R antag-2 – blocks the human orexin 1 receptor. O43613. CHO/OX1R cells, Fluo-8 calcium fluorescence, orexin A. inhibition, % at 5 µM. actives 0.43% (n = 330,000). AID 434989;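 active = inhibition above its plate's threshold, mean inhibition of all tested compounds on the plate plus 3 SD, cut at about 37% in these data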;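 note: 0% = orexin A challenge wells and 100% = SB-334867-A antagonist wells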
# OX1R Ca confirm – confirmation of human orexin 1 receptor antagonists; shares compounds with OX1R antag-2; CHO/OX1R cells, orexin A calcium Fluo-8 fluorescence; inhibition, % at 5 µM; actives 38% (n = 1,100); in the data active = inhibition above about 29%;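 note: 0% = agonist challenge alone and 100% = reference antagonist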
# CHO Ca triplic – counter-screen for OX1R antagonists: effect in parental CHO cells. shares compounds with OX1R antag-2. inhibition, % at 5.6 µM. parental CHO-K1, ATP-induced calcium, Fluo-8 fluorescence. actives 9.3% (n = 1,100);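 active = inhibition above a per-plate limit, the mean inhibition of that plate's test compounds plus 3 SD, cut at about 25% in these data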;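 note: 0% = ATP challenge with DMSO and 100% = DMSO without ATP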
# OX1R HTRF conf – OX1R (human) antagonism, HTRF confirmed. shares compounds with OX1R antag-1. OX1R-expressing cells, HTRF antagonist assay. inhibition, % at 6.6 µM. actives 49% (n = 1,800); in the data active = inhibition above about 55%;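 note: CHO cells expressing OX1R stimulated with orexin A at about EC80; 0% = agonist challenge alone and 100% = reference antagonist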
# CHO-K1 HTRF cnt – counter-screen for OX1R antagonists: effect in parental CHO-K1 cells | shares compounds with OX1R antag-1 | HTRF counterscreen | inhibition, % at 6.6 µM | actives 48% (n = 1,800); in the data active = inhibition above about 17%;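 note: 0% = agonist challenge with vehicle and 100% = vehicle alone without agonist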
# The depositor's hits bear a star; . = no result shown.
SMILES,OXTR ag,CHO parental Ca,V1R ag counter,OX1R antag-1,OXTR potentiate,OX1R antag-2,OX1R Ca confirm,CHO Ca triplic,OX1R HTRF conf,CHO-K1 HTRF cnt
CCn1c(SCC(=O)Nc2ccc3c(c2)c2ccccc2n3CC)nnc1-c1cnccn1,-1,-17,0,89*,-7,91*,68*,-15,92*,9
CCOc1ccccc1N(CC(=O)NCCSCc1ccco1)S(=O)(=O)c1ccccc1,-2,-21,0,84*,-5,43*,47*,-24,80*,-1
Cc1nc(N2CCCCC2)c2c(C)c(C(=O)Nc3ccc4c(c3)OCCO4)sc2n1,-2,-19,-1,13,-2,-23,.,.,.,.
Cc1c(C(=O)OC(C)C(=O)N(C)Cc2ccccc2)oc2ccccc12 (configuration not stated),-1,-19,4,86*,-2,53*,53*,-10,88*,4
CCN(CC(=O)Nc1ccccc1C(F)(F)F)C(=O)c1ccccc1Cc1ccccc1,-2,-20,-1,33,-7,-15,.,.,.,.
COc1ccc(NC(=O)N2CCN(c3cccc(C(F)(F)F)c3)CC2)cc1,9,27,8,19,-10,8,.,.,.,.
N#Cc1c(C(F)(F)F)cc(-c2ccco2)nc1SCc1ccncc1,13,-4,14,24,-11,8,.,.,.,.
CSc1nnc(C)c(=O)n1COC(=O)c1ccc(S(=O)(=O)N(C)C)cc1,0,-4,1,31,0,-10,.,.,.,.
O=C(Nc1ccc2c(c1)N(S(=O)(=O)c1cccs1)CCC2)c1c(F)cccc1F,0,-3,2,69*,-7,20,37*,1,66*,3
COc1ccc(C2=NS(=O)(=O)N(C)C(C(=O)Nc3ccc4c(c3)OCO4)=C2)cc1OC,7,7,8,11,-10,0,.,.,.,.
COc1ccccc1NC(=O)[C@@H]1CCCN1S(=O)(=O)c1ccc(Cl)cc1,-1,-11,-1,58*,0,48*,52*,-27,70*,-22
O=C(Nc1ccccc1)c1ccc2c(c1)CCN2S(=O)(=O)c1ccccc1,0,-5,2,7,-6,-10,.,.,.,.
CCCSc1nnc(NC(=O)Nc2ccc(F)cc2)s1,15,9,11,77*,-31,29,10,21,48,10
O=C(CSc1nc2ncc(Cl)cc2[nH]1)c1c[nH]c2ccccc12,1,16,1,22,-7,6,.,.,.,.
N#C/C(=C\Nc1ccc(Cl)cc1)S(=O)(=O)c1ccccn1,-1,-2,0,13,2,-3,.,.,.,.
CCn1c(SCC(=O)Nc2cc3oc4ccccc4c3cc2OC)nnc1-c1cccs1,-1,-25,0,83*,3,50*,49*,-11,89*,6
CC(C)[C@H](NC(=O)C1CCN(C(=O)[C@@H]2CCCN2)CC1)C(=O)NCc1ccc(F)cc1,1,-3,0,10,0,-21,.,.,.,.
Cn1cc(Cl)c(/C(N)=N/OC(=O)c2ccccc2C(F)(F)F)n1,0,3,0,-2,-3,2,.,.,.,.
CCOP(=O)(OCC)C(NC(=O)NS(=O)(=O)c1ccc(C)cc1)c1ccccc1 (configuration not stated),1,-8,6,15,1,-19,.,.,.,.
COc1ccc(N(CC(=O)NC(C)c2ccccc2)S(=O)(=O)c2c(C)noc2C)cc1 (configuration not stated),-1,-23,1,67*,-12,44,18,-10,66*,-3
CCN(C(=O)CO/N=C/c1ccc(OC)cc1OC)c1c(N)n(Cc2ccccc2)c(=O)[nH]c1=O,0,-25,0,92*,6,69*,67*,-9,93*,-2
Cc1ccc(-c2ccc(/C=N\NC(=O)C3C(=O)NCC3c3ccccc3)o2)cc1Cl (configuration not stated),0,-5,0,69*,-8,29,48*,5,61*,11
COc1ccc(C(=O)Nc2c(O)ccc3ccccc23)cc1OC,1,-34,0,21,3,-22,.,.,.,.
Cc1noc(C)c1COC(=O)c1ccc2c(c1)S(=O)(=O)c1ccccc1C2=O,2,-18,1,111*,-10,59*,65*,-9,102*,17*
O=Cc1ccc(C(=O)OCC(=O)Nc2ccc(F)cc2F)cc1,-1,-1,0,-8,-1,-8,.,.,.,.
SMILES,OXTR ag,CHO parental Ca,V1R ag counter,OX1R antag-1,OXTR potentiate,OX1R antag-2,OX1R Ca confirm,CHO Ca triplic,OX1R HTRF conf,CHO-K1 HTRF cnt
O=c1c2ccccc2oc2ccc(-c3ccc4cc[nH]c4c3)cc12,3,-2,0,36,-3,24,.,.,.,.
O=C(CCCOc1ccccc1)Nc1ccc(Cl)c(S(=O)(=O)N2CCOCC2)c1,9,2,8,23,-9,38,6,4,.,.
CCN(CC)c1nc2c(c(=O)[nH]c(=O)n2C)n1CCOc1ccccc1,-1,-3,0,11,-7,-10,.,.,.,.
CCN(C(=O)CSc1nc2ccc(Cl)cc2[nH]1)C1CCS(=O)(=O)C1 (configuration not stated),0,-17,-1,6,-7,-24,.,.,.,.
O=[N+]([O-])c1c(NCCO)cc(N2CCCCC2)c2nonc12,0,-6,1,90*,-10,-11,.,.,52,39*
O=[N+]([O-])c1cccc(Nc2c([N+](=O)[O-])ccc3nonc23)c1,1,-4,1,-9,-10,-10,.,.,.,.
CCOP(=O)(OCC)/C(C#N)=C/c1ccc([N+](=O)[O-])cc1,1,0,0,0,-7,-8,.,.,.,.
CC[C@]12c3[nH]c4cc(-c5ccco5)ccc4c3CCN1C(=O)[C@@H](CC(=O)NC/C=C(\C)CCC=C(C)C)C[C@@H]2C(=O)N1CCN(C(=O)c2ccco2)CC1,.,-14,.,58*,.,94*,74*,-2,76*,0
COc1ccc(/C=c2\s/c(=C/C(=O)c3ccc(C)cc3)[nH]c2=O)c(OC)c1,12,9,10,79*,-7,47*,28,2,93*,10
COc1ccc(C(=O)COc2ccccc2C(=O)Nc2ccccc2)cc1,1,-2,0,71*,-15,42*,37*,-11,60*,9
Cc1cccc(NC(=O)CCNS(=O)(=O)c2cccc3nsnc23)c1,0,-9,0,38,-8,-32,.,.,.,.

# Screening results as filed in PubChem.
